Experimental data published in ChEMBL document CHEMBL1136810, “Design and synthesis of plasmepsin I and plasmepsin II inhibitors with activity in Plasmodium falciparum-infected cultured human erythrocytes” (J Med Chem, 2003).

Tests used:
[1] = molecular target: Plasmepsin I (Plasmodium falciparum, UniProt P39898); experiment: Binding affinity for Plasmodium falciparum plasmepsin-1.
Outline: (§1)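 Fluorogenic protease assay in 100 mM sodium acetate pH 4.5 with 10% glycerol and 0.01% Tween 20. Pro-Plm II at 3 nM had its pro-sequence removed by 40 min preincubation at room temperature. Plm I was matched to similar activity. Pro-cathepsin D at 50 ng/mL was activated 20 min at 37 °C. Inhibitors in DMSO (1% final) were added before 3 μM DABCYL/EDANS peptide substrate. Fluorescence rise was read over 10 min. IC50 came from a competitive-isotherm fit and was converted to Ki using Km.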

[2] = test system: Caco-2; experiment: Permeability in Caco-2 cells was determined; type: functional, cell-based; conditions: Homo sapiens
[3] = molecular target: Cathepsin D (Homo sapiens, UniProt P07339); experiment: In vitro binding affinity for human cathepsin D.; outline: as §1
[4] = molecular target: Plasmepsin II (Plasmodium falciparum, UniProt P46925); experiment: Binding affinity for Plasmodium falciparum plasmepsin-2.; outline: as §1
[5] = test system: Plasmodium falciparum; experiment: Percent inhibition of Plasmodium falciparum in red blood cells at 5 uM; type: functional
[6] = test system: Plasmodium falciparum; experiment: Percent inhibition of Plasmodium falciparum in erythrocytes at 5 uM; type: functional
[7] = test system: Plasmodium falciparum; experiment: Effective dose against Plasmodium falciparum in red blood cells; type: functional; conditions: read-out: ED50 (the source's name)
[8] = test system: Plasmodium falciparum; experiment: Percent inhibition against Plasmodium falciparum infected red blood cells at 5 uM; type: functional

Sequence of Plasmepsin II (P46925 whole entry): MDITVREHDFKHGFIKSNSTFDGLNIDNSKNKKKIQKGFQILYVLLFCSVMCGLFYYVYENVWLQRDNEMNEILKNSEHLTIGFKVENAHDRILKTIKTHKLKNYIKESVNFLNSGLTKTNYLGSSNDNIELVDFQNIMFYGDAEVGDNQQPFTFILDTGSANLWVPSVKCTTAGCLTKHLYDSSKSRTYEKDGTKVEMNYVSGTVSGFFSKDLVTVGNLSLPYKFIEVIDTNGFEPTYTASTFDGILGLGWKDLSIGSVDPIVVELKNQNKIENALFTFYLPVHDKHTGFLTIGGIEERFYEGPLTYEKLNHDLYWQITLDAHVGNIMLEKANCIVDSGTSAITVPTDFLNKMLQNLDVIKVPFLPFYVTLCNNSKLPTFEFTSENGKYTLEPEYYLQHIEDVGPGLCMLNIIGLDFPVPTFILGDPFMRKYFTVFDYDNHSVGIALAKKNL
Sequence of Plasmepsin I (P39898 whole entry): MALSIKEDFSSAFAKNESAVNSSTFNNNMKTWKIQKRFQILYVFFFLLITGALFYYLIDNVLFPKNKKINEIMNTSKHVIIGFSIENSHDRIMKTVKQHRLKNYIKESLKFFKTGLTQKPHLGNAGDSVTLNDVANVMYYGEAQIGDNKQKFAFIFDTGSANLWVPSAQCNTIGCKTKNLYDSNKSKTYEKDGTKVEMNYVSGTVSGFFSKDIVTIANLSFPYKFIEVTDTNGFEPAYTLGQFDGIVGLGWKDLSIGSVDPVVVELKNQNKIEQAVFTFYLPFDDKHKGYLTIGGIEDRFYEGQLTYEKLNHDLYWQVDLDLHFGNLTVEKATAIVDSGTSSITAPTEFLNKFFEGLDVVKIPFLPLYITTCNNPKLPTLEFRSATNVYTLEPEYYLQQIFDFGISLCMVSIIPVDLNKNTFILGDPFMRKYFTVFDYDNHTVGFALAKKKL
Sequence of Cathepsin D (P07339 65-162 limits assumed): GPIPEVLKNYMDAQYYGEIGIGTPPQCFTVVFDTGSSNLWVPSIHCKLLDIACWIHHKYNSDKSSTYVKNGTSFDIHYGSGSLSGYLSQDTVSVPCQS
Sequence of Cathepsin D (P07339 169-412 limits assumed): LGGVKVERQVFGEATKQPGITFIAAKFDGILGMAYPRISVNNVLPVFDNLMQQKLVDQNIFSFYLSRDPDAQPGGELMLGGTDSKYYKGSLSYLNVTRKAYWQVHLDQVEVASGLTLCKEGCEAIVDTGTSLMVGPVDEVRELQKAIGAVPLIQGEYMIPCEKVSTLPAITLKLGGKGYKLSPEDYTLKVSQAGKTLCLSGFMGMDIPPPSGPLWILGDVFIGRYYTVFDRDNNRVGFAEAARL

| SMILES | Ki [1] | Ki [3] | Ki [4] | also measured |
| --- | --- | --- | --- | --- |
| CC(C)[C@H](NC(=O)c1ccccn1)C(=O)N[C@@H](Cc1ccccc1)[C@@H](O)CN[C@@H](Cc1ccc(-c2ccccc2)cc1)C(N)=O | 68 nM | > 2000 nM | 117 nM | Papp [2]: 10.3 ×10⁻⁶ cm/s |
| CC(C)[C@H](NC(=O)c1ccccn1)C(=O)N[C@@H](Cc1ccccc1)[C@@H](O)CN[C@@H](Cc1cccc(-c2cccc(N)c2)c1)C(N)=O | 530 nM | > 2000 nM | 129 nM | inhibition at 5 µM [5]: 69% |
| CC(C)[C@H](NC(=O)c1ccccn1)C(=O)N[C@@H](Cc1ccccc1)[C@@H](O)CN[C@@H](Cc1cccc(OS(=O)(=O)C(F)(F)F)c1)C(N)=O | 469 nM | 1700 nM | > 2000 nM |  |
| CC(C)C[C@H](NC(=O)[C@H](C)NC(=O)C[C@H](O)[C@H](Cc1ccccc1)NC(=O)[C@@H](NC(=O)c1ccccn1)C(C)C)C(N)=O |  |  | 0.56 nM |  |
| CC(C)[C@H](NC(=O)c1ccccn1)C(=O)N[C@@H](Cc1ccccc1)[C@@H](O)CN[C@@H](Cc1ccccc1)C(N)=O |  | > 2800 nM |  |  |
| CC(C)[C@H](NC(=O)c1ccccn1)C(=O)N[C@@H](Cc1ccccc1)[C@@H](O)CN[C@@H](Cc1ccc(-c2cccc(N)c2)cc1)C(N)=O | 63 nM |  | 150 nM | inhibition at 5 µM [6]: 77% |
| CC(C)[C@H](NC(=O)c1ccccn1)C(=O)N[C@@H](Cc1ccccc1)[C@@H](O)CN1C(=O)NC(=O)[C@@H]1Cc1ccc(-c2ccccc2)cc1 | 2050 nM | > 2000 nM | 928 nM |  |
| CC(C)C[C@H](NC[C@H](O)[C@H](Cc1ccccc1)NC(=O)[C@@H](NC(=O)c1ccccn1)C(C)C)C(N)=O |  | > 2800 nM |  |  |
| CC(C)[C@H](NC(=O)c1ccccn1)C(=O)N[C@@H](Cc1ccccc1)[C@@H](O)CN[C@@H](C)C(N)=O | > 2000 nM | > 2000 nM | > 2000 nM |  |
| CC(C)[C@H](NC(=O)c1ccccn1)C(=O)N[C@@H](Cc1ccccc1)[C@@H](O)CN[C@H](Cc1ccccc1)C(N)=O |  | > 2000 nM |  |  |
| COc1ccccc1-c1cccc(C[C@H](NC[C@H](O)[C@H](Cc2ccccc2)NC(=O)[C@@H](NC(=O)c2ccccn2)C(C)C)C(N)=O)c1 | 1300 nM | > 2000 nM | 1430 nM |  |
| CC(C)[C@H](NC(=O)c1ccccn1)C(=O)N[C@@H](Cc1ccccc1)[C@@H](O)CN1C(=O)NC(=O)[C@@H]1Cc1ccc(Br)cc1 | > 2000 nM | > 2000 nM | 1900 nM |  |
| Cc1ccc(-c2ccc(C[C@H](NC[C@H](O)[C@H](Cc3ccccc3)NC(=O)[C@@H](NC(=O)c3ccccn3)C(C)C)C(N)=O)cc2)cc1 | 115 nM |  | 121 nM | EC50 [7]: 1600 nM |
| CC(C)C[C@H](NC[C@H](O)[C@H](Cc1ccccc1)NC(=O)c1ccccn1)C(N)=O | > 2000 nM | > 2000 nM | > 2000 nM |  |
| CC(C)[C@H](NC(=O)c1ccccn1)C(=O)N[C@@H](Cc1ccccc1)[C@@H](O)CN[C@H](C(N)=O)c1ccccc1 | > 2000 nM | > 2000 nM | > 2000 nM |  |
| CC(C)[C@H](NC(=O)c1ccccn1)C(=O)N[C@@H](Cc1ccccc1)[C@@H](O)CN[C@@H](Cc1ccc(Br)cc1)C(N)=O | 98 nM | > 2000 nM | 540 nM | inhibition at 5 µM [8]: 35% |
| Cc1ccc(-c2cccc(C[C@H](NC[C@H](O)[C@H](Cc3ccccc3)NC(=O)[C@@H](NC(=O)c3ccccn3)C(C)C)C(N)=O)c2)cc1 | 1100 nM | 1900 nM | 930 nM |  |
| CC(C)[C@H](NC(=O)c1ccccn1)C(=O)N[C@@H](Cc1ccccc1)[C@@H](O)CN[C@@H](Cc1cccc(-c2ccccc2)c1)C(N)=O | 1000 nM | 1600 nM | 579 nM |  |
| COc1ccccc1-c1ccc(C[C@H](NC[C@H](O)[C@H](Cc2ccccc2)NC(=O)[C@@H](NC(=O)c2ccccn2)C(C)C)C(N)=O)cc1 | 437 nM |  | 379 nM |  |
| CCCCNC(=O)C[C@H](O)[C@H](CC(C)C)NC(=O)[C@@H](NC(=O)Cc1ccc2ccccc2c1)C(C)CC (stereo partly drawn) |  | 320 nM | 50 nM |  |
